According to ChEMBL document CHEMBL3751743, “Synthesis and anti-cancer screening of novel heterocyclic-(2H)-1,2,3-triazoles as potential anti-cancer agents” (Medchemcomm, 2015):

Experiments:
[1] = Cytotoxicity against human DU145 cells after 48 hrs by SRB assay; assay type: functional; conditions: DU-145, 48 h
How it was run: (§1)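 NCI-60 five-dose screen: compounds dissolved in DMSO/H2O, tested at five 10-fold dilutions (10^-4 to 10^-8 M) for 48 h. Growth measured by sulforhodamine B optical density at time zero and after 48 h drug or vehicle exposure. Percentage growth calculated relative to control. GI50 is the molar concentration giving 50% reduction in net cell growth versus day-0 cell numbers.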

[2] = system: MCF7; assay: Cytotoxicity against human MCF7 cells after 48 hrs by SRB assay; assay type: functional; conditions: MCF7, 48 h; how it was run: as §1
[3] = system: MDA-MB-231; assay: Cytotoxicity against human MDA-MB-231 cells after 48 hrs by SRB assay; assay type: functional; conditions: MDA-MB-231, 48 h; how it was run: as §1
[4] = Cytotoxicity against human Hs 578T cells after 48 hrs by SRB assay; assay type: functional; how it was run: as §1
[5] = Cytotoxicity against human BT549 cells after 48 hrs by SRB assay; assay type: functional; conditions: BT-549, 48 h; how it was run: as §1
[6] = system: MDA-MB-468; assay: Cytotoxicity against human MDA-MB-468 cells after 48 hrs by SRB assay; assay type: functional; conditions: MDA-MB-468, 48 h; how it was run: as §1
[7] = Cytotoxicity against human Hs578T cells assessed as reduction of cell viability after 48 hrs by calcein-AM-based fluorescence analysis; assay type: functional; conditions: Hs-578T
How it was run: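 Cells seeded at 3,000 per well in DMEM with 10% FBS and left overnight at 37 °C. A range of compound concentrations or vehicle was then added for 48 h. Cells were washed with DPBS pH 7.4 and loaded with 2 μM calcein-AM for 30 min at 25 °C. Fluorescence read at ex 490/em 520 nm; viability is given relative to untreated control (100%). Mean ± s.d.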

[8] = target: Tubulin (Sus scrofa, UniProt P02554+P02550); assay: Inhibition of porcine brain tubulin polymerization by spectrophotometric analysis
How it was run: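 Tubulin at 4 mg/mL in cold 80 mM PIPES pH 6.9 with 2 mM MgCl2, 0.5 mM EGTA, GTP and 10% glycerol. Compound (added as 10x stock in 50% DMSO) or DMSO was preincubated 2 min at 37 °C in a prewarmed plate. Cold tubulin was then added, and polymerization at 37 °C was followed by A340 over time. Dose-response, mean ± s.d., n=3.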

[9] = system: CCRF-CEM; assay: Cytotoxicity against human CCRF-CEM cells after 48 hrs by SRB assay; assay type: functional; how it was run: as §1
[10] = Cytotoxicity against human HL-60(TB) cells after 48 hrs by SRB assay; assay type: functional; conditions: HL-60, 48 h; how it was run: as §1
[11] = system: K562; assay: Cytotoxicity against human K562 cells after 48 hrs by SRB assay; assay type: functional; conditions: K562, 48 h; how it was run: as §1
[12] = Cytotoxicity against human MOLT4 cells after 48 hrs by SRB assay; assay type: functional; conditions: MOLT-4, 48 h; how it was run: as §1
[13] = Cytotoxicity against human RPMI8226 cells after 48 hrs by SRB assay; assay type: functional; conditions: RPMI-8226, 48 h; how it was run: as §1
[14] = system: SR; assay: Cytotoxicity against human SR cells after 48 hrs by SRB assay; assay type: functional; how it was run: as §1
[15] = system: A549; assay: Cytotoxicity against human A549 cells after 48 hrs by SRB assay; assay type: functional; conditions: A549, 48 h; how it was run: as §1
[16] = Cytotoxicity against human HOP62 cells after 48 hrs by SRB assay; assay type: functional; conditions: HOP-62, 48 h
How it was run: (§2)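 NCI-60 five-dose screen: compounds in DMSO/H2O tested at 10^-4 to 10^-8 M (10-fold steps) for 48 h. Cell mass read by sulforhodamine B optical density at time zero and after exposure to compound or vehicle. GI50 is the concentration giving 50% reduction in net cell growth relative to day-0 cell numbers.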

[17] = Cytotoxicity against human HOP92 cells after 48 hrs by SRB assay; assay type: functional; conditions: HOP-92, 48 h; how it was run: as §1
[18] = system: NCI-H23; assay: Cytotoxicity against human NCI-H23 cells after 48 hrs by SRB assay; assay type: functional; conditions: NCI-H23, 48 h; how it was run: as §1
[19] = system: NCI-H460; assay: Cytotoxicity against human NCI-H460 cells after 48 hrs by SRB assay; assay type: functional; conditions: NCI-H460, 48 h; how it was run: as §1
[20] = system: NCI-H522; assay: Cytotoxicity against human NCI-H522 cells after 48 hrs by SRB assay; assay type: functional; conditions: NCI-H522, 48 h; how it was run: as §1
[21] = Cytotoxicity against human COLO205 cells after 48 hrs by SRB assay; assay type: functional; conditions: COLO 205, 48 h; how it was run: as §1
[22] = Cytotoxicity against human HCC2998 cells after 48 hrs by SRB assay; assay type: functional; conditions: HCC 2998, 48 h; how it was run: as §1
[23] = Cytotoxicity against human HCT116 cells after 48 hrs by SRB assay; assay type: functional; conditions: HCT-116, 48 h; how it was run: as §1
[24] = Cytotoxicity against human HCT15 cells after 48 hrs by SRB assay; assay type: functional; conditions: HCT-15, 48 h; how it was run: as §1
[25] = system: HT-29; assay: Cytotoxicity against human HT-29 cells after 48 hrs by SRB assay; assay type: functional; conditions: HT-29, 48 h; how it was run: as §1
[26] = system: KM12; assay: Cytotoxicity against human KM12 cells after 48 hrs by SRB assay; assay type: functional; conditions: KM12, 48 h; how it was run: as §1
[27] = Cytotoxicity against human SW620 cells after 48 hrs by SRB assay; assay type: functional; conditions: SW-620, 48 h; how it was run: as §1
[28] = Cytotoxicity against human SF268 cells after 48 hrs by SRB assay; assay type: functional; conditions: SF-268, 48 h; how it was run: as §1
[29] = Cytotoxicity against human SF295 cells after 48 hrs by SRB assay; assay type: functional; conditions: SF-295, 48 h; how it was run: as §1
[30] = Cytotoxicity against human SF539 cells after 48 hrs by SRB assay; assay type: functional; conditions: SF-539, 48 h; how it was run: as §1
[31] = Cytotoxicity against human SNB19 cells after 48 hrs by SRB assay; assay type: functional; conditions: SNB-19, 48 h; how it was run: as §1
[32] = Cytotoxicity against human SNB75 cells after 48 hrs by SRB assay; assay type: functional; conditions: SNB-75, 48 h; how it was run: as §1
[33] = system: U-251; assay: Cytotoxicity against human U251 cells after 48 hrs by SRB assay; assay type: functional; conditions: U-251, 48 h
How it was run: (§3)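 NCI-60 five-dose screen. Compounds dissolved in DMSO/H2O and tested at five 10-fold dilutions (10^-4 to 10^-8 M) for 48 h. Growth read by sulforhodamine B optical density at time zero and after 48 h of exposure to compound or vehicle. Percent growth calculated against control. GI50 is the molar concentration giving 50% reduction in net cell growth relative to cell number on day 0.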

[34] = Cytotoxicity against human LOXIMVI cells after 48 hrs by SRB assay; assay type: functional; conditions: LOX IMVI; how it was run: as §1
[35] = system: M14; assay: Cytotoxicity against human M14 cells after 48 hrs by SRB assay; assay type: functional; conditions: M14, 48 h; how it was run: as §1
[36] = system: MDA-MB-435; assay: Cytotoxicity against human MDA-MB-435 cells after 48 hrs by SRB assay; assay type: functional; conditions: MDA-MB-435, 48 h; how it was run: as §1
[37] = system: SK-MEL-2; assay: Cytotoxicity against human SK-MEL-2 cells after 48 hrs by SRB assay; assay type: functional; conditions: SK-MEL-2, 48 h; how it was run: as §1
[38] = system: SK-MEL-28; assay: Cytotoxicity against human SK-MEL-28 cells after 48 hrs by SRB assay; assay type: functional; conditions: SK-MEL-28, 48 h; how it was run: as §1
[39] = system: SK-MEL-5; assay: Cytotoxicity against human SK-MEL-5 cells after 48 hrs by SRB assay; assay type: functional; conditions: SK-MEL-5, 48 h; how it was run: as §1
[40] = Cytotoxicity against human UACC257 cells after 48 hrs by SRB assay; assay type: functional; conditions: UACC-257, 48 h; how it was run: as §3
[41] = Cytotoxicity against human UACC62 cells after 48 hrs by SRB assay; assay type: functional; conditions: UACC-62, 48 h; how it was run: as §3
[42] = Cytotoxicity against human IGROV1 cells after 48 hrs by SRB assay; assay type: functional; conditions: IGROV-1, 48 h; how it was run: as §2
[43] = Cytotoxicity against human OVCAR3 cells after 48 hrs by SRB assay; assay type: functional; conditions: OVCAR-3, 48 h; how it was run: as §1
[44] = Cytotoxicity against human OVCAR4 cells after 48 hrs by SRB assay; assay type: functional; conditions: OVCAR-4, 48 h; how it was run: as §1
[45] = Cytotoxicity against human OVCAR5 cells after 48 hrs by SRB assay; assay type: functional; conditions: OVCAR-5, 48 h; how it was run: as §1
[46] = Cytotoxicity against human OVCAR8 cells after 48 hrs by SRB assay; assay type: functional; conditions: OVCAR-8, 48 h; how it was run: as §1
[47] = Cytotoxicity against human NCI-ADR-RES cells after 48 hrs by SRB assay; assay type: functional; how it was run: as §1
[48] = Cytotoxicity against human SKOV3 cells after 48 hrs by SRB assay; assay type: functional; conditions: SK-OV-3, 48 h; how it was run: as §1
[49] = system: 786-0; assay: Cytotoxicity against human 786-0 cells after 48 hrs by SRB assay; assay type: functional; conditions: 786-0, 48 h; how it was run: as §1
[50] = system: A498; assay: Cytotoxicity against human A498 cells after 48 hrs by SRB assay; assay type: functional; conditions: A498, 48 h; how it was run: as §1
[51] = system: ACHN; assay: Cytotoxicity against human ACHN cells after 48 hrs by SRB assay; assay type: functional; how it was run: as §1
[52] = Cytotoxicity against human Caki1 cells after 48 hrs by SRB assay; assay type: functional; conditions: CAKI-1, 48 h; how it was run: as §1
[53] = system: SN12C; assay: Cytotoxicity against human SN12C cells after 48 hrs by SRB assay; assay type: functional; how it was run: as §1
[54] = Cytotoxicity against human UO31 cells after 48 hrs by SRB assay; assay type: functional; conditions: UO-31, 48 h; how it was run: as §3
[55] = Cytotoxicity against human PC3 cells after 48 hrs by SRB assay; assay type: functional; conditions: PC-3, 48 h; how it was run: as §1

COc1cc(-c2n[nH]nc2-c2cc3ccccc3s2)cc(OC)c1OC
GI50 [1]: < 10 nM | GI50 [2]: < 10 nM | GI50 [3]: 14 nM | GI50 [4]: < 10 nM | GI50 [5]: < 10 nM | GI50 [6]: < 10 nM | GI50 [7]: 10 nM | IC50 [8]: 1.7 µM | GI50 [9]: 28 nM | GI50 [10]: < 10 nM | GI50 [11]: < 10 nM | GI50 [12]: 42 nM | GI50 [13]: < 10 nM | GI50 [14]: < 10 nM | GI50 [15]: 23 nM | GI50 [16]: 15 nM | GI50 [17]: < 10 nM | GI50 [18]: < 10 nM | GI50 [19]: < 10 nM | GI50 [20]: < 10 nM | GI50 [21]: < 10 nM | GI50 [22]: 36 nM | GI50 [23]: < 10 nM | GI50 [24]: < 10 nM | GI50 [25]: 20 nM | GI50 [26]: 22 nM | GI50 [27]: < 10 nM | GI50 [28]: < 10 nM | GI50 [29]: < 10 nM | GI50 [30]: < 10 nM | GI50 [31]: < 10 nM | GI50 [32]: < 10 nM | GI50 [33]: < 10 nM | GI50 [34]: < 10 nM | GI50 [35]: < 10 nM | GI50 [36]: < 10 nM | GI50 [37]: < 10 nM | GI50 [38]: < 10 nM | GI50 [39]: < 10 nM | GI50 [40]: < 10 nM | GI50 [41]: < 10 nM | GI50 [42]: < 10 nM | GI50 [43]: < 10 nM | GI50 [44]: 42 nM | GI50 [45]: 42 nM | GI50 [46]: < 10 nM | GI50 [47]: < 10 nM | GI50 [48]: < 10 nM | GI50 [49]: < 10 nM | GI50 [50]: < 10 nM | GI50 [51]: < 10 nM | GI50 [52]: < 10 nM | GI50 [53]: 48 nM | GI50 [54]: < 10 nM | GI50 [55]: 34 nM
